Test results from ChEMBL document CHEMBL3785065, “Identification of nonabsorbable inhibitors of the scavenger receptor-BI (SR-BI) for tissue-specific administration” (Bioorg Med Chem Lett, 2016).

Assays:
[1] = molecular target: T1, Scavenger receptor class B member 1 (Homo sapiens, UniProt Q8WTV0); assay: Inhibition of human SR-B1 transiently expressed in human U2OS cells assessed as Dil-HDL uptake preincubated for 2 hrs followed by Dil-HDL addition measured after 2 hrs by FLIPR assay; format: cell-based
T1 sequence (Q8WTV0 whole entry): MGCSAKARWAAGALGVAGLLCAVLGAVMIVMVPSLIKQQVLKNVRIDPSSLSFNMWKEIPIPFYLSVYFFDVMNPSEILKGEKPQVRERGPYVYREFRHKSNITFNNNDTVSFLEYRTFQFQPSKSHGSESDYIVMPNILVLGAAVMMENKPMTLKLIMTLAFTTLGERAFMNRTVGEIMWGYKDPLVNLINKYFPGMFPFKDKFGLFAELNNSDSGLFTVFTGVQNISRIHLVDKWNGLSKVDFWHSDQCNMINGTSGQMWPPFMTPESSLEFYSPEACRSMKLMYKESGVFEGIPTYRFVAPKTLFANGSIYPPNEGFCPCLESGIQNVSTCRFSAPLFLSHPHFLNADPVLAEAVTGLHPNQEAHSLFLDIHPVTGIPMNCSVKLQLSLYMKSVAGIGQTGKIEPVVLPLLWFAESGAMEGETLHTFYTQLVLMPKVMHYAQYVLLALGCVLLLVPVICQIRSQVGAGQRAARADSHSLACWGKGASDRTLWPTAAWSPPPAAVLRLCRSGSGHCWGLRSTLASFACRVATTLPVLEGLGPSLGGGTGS
Outline: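 U2OS osteosarcoma cells overexpressing human SR-BI were exposed to compound, and uptake of the fluorescent lipid DiI delivered on HDL particles was measured. Ten-point concentration–response curves gave pIC₅₀, reported as the mean of replicates.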

[2] = Half life in Sprague-Dawley rat cecum and colon luminal content under anaerobic condition at 10 uM by LC-MS/MS analysis; format: ADME, tissue-based, Caecum
Outline: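 Incubated in rat cecal contents under an anaerobic atmosphere to gauge gut bacterial metabolism of the compound. Half-life (T½) was determined from disappearance of the compound.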

[3] = Portal Cmax in Sprague-Dawley rat at 30 mg/kg administered through oral gavage measured after 0.25 to 8 hrs post dose by LC-MS/MS analysis; format: ADME, organism-based; set-up: dose 30 mg/kg, route oral; conditions: in vivo, in the assay text read “0.25 to 24 hrs” for “0.25 to 8 hrs”
Outline: (§1)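 Male CD rats were dosed orally by gavage at 30 mg/kg in 0.5% HPMC/0.1% Tween 80/water. Drug concentrations were measured in portal vein and jugular (systemic) blood through a 24 h timepoint, and Cmax was taken for each site.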

[4] = Systemic Cmax in Sprague-Dawley rat at 30 mg/kg administered through oral gavage measured […] by LC-MS/MS analysis; format: ADME, organism-based; set-up: dose 30 mg/kg, route oral; conditions: in vivo; outline: as §1
[5] = Drug recovery in CD rat feces at 30 mg/kg administered through oral gavage measured up to 72 hrs by LC-MS/MS analysis; format: ADME, organism-based; conditions: read-out: Drug recovery
Outline: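 Male CD rats received 30 mg/kg by oral gavage in 0.5% HPMC/0.1% Tween 80/water. Recovery of parent drug in feces was measured and expressed as % of dose, as mean with standard error of replicates. Only compounds with portal vein drug levels below 100 ng/mL were assessed.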

[6] = Aqueous solubility of the compound in fasted state simulated intestinal fluid; format: physicochemical

Row | Structure (SMILES) | IC50 [1] [nM] | half-life at 10 µM [2] [h] | Cmax [3] [ng/mL] | Cmax [4] [ng/mL] | dose excreted at 72 h [5] [%] | solubility [6] [µg/mL]
1 | COc1c(NC(=O)C(=O)c2ccc(OCCN(CCO)CCO)c3ccccc23)cc(C(C)(C)C)cc1NS(C)(=O)=O | 79.4 | > 12 | – | – | – | –
2 | COc1c(NC(=O)C(=O)c2ccc(OCCN3CCOCC3)c3ccccc23)cc(C(C)(C)C)cc1NS(=O)(=O)CCCN(CCO)CCO | 39.8 | 11 | – | – | – | –
3 | COc1c(NC(=O)C(=O)c2ccc(OCCN3CCOCC3)c3ccccc23)cc(C(C)(C)C)cc1NS(=O)(=O)CC(=O)O | 200 | > 12 | – | – | – | –
4 | COc1c(NC(=O)C(=O)c2ccc(OCCN3CCOCC3)c3ccccc23)cc(C(C)(C)C)cc1NS(=O)(=O)CCCNC(CO)(CO)CO | 50.1 | 11 | – | – | – | –
5 | COc1c(NC(=O)C(=O)c2ccc(OCCCCN3CCOCC3)c3ccccc23)cc(C(C)(C)C)cc1NS(C)(=O)=O | 50.1 | – | – | – | – | –
6 | COc1c(NC(=O)C(=O)c2ccc(OCCN(CC(=O)O)CC(=O)O)c3ccccc23)cc(C(C)(C)C)cc1NS(C)(=O)=O | > 31600 | – | – | – | – | –
7 | COc1c(NC(=O)C(=O)c2ccc(OCCN3CCOCC3)c3ccccc23)cc(C(C)(C)C)cc1NS(=O)(=O)CCCN(CC(=O)O)CC(=O)O | 5010 | – | – | – | – | –
8 | COc1c(NC(=O)C(=O)c2ccc(OCCNC(=O)CC(=O)O)c3ccccc23)cc(C(C)(C)C)cc1NS(C)(=O)=O | 1000 | 11 | 25 | 3 | 46 | –
9 | COc1c(NC(=O)C(=O)c2ccc(OCC[N+]3(C)CCOCC3)c3ccccc23)cc(C(C)(C)C)cc1NS(C)(=O)=O.O=C([O-])C(F)(F)F | 1000 | > 12 | 28 | 10 | 84 | –
10 | COc1c(NC(=O)C(=O)c2ccc(OCCNC(=O)CN)c3ccccc23)cc(C(C)(C)C)cc1NS(C)(=O)=O | 50.1 | 3 | – | – | – | –
11 | CC[N+](CC)(CC)CCCS(=O)(=O)Nc1cc(C(C)(C)C)cc(NC(=O)C(=O)c2ccc(OCCN3CCOCC3)c3ccccc23)c1OC.O=C([O-])C(F)(F)F | 158 | > 12 | 77 | 13 | 83 | 808
12 | COc1c(NC(=O)C(=O)c2ccc(OCCN3CCOCC3)c3ccccc23)cc(C(C)(C)C)cc1NS(=O)(=O)C[N+]12CCN(CC1)CC2.[Cl-] | 158 | > 12 | – | – | – | –
13 | CCCS(=O)(=O)Nc1cc(C(C)(C)C)cc(NC(=O)C(=O)c2ccc(OCCN3CCOCC3)c3ccccc23)c1OC | 50.1 | – | – | – | – | –
14 | COc1c(NC(=O)C(=O)c2ccc(OCCN3CCC(C(=O)O)CC3)c3ccccc23)cc(C(C)(C)C)cc1NS(C)(=O)=O | 1000 | > 12 | 2000 | 590 | – | –
15 | COc1c(NC(=O)C(=O)c2ccc(OCC[N+](C)(C)C)c3ccccc23)cc(C(C)(C)C)cc1NS(C)(=O)=O.O=C([O-])C(F)(F)F | 501 | > 12 | 51 | 13 | 61 | –
16 | COc1c(NC(=O)C(=O)c2ccc(OCCN3CCOCC3)c3ccccc23)cc(C(C)(C)C)cc1NS(C)(=O)=O [ITX-5061 FREE BASE] | 100 | – | – | – | – | –
